From ChEMBL document CHEMBL1806360, “Synthesis and biological evaluation of conformationally flexible as well as restricted dimers of monastrol and related dihydropyrimidones” (Eur J Med Chem, 2011)
Values after ≈ are worked out from the molar mass of the structure shown.

Tests used:
HT-29 = assay: Cytotoxicity against human HT-29 cells after 48 hrs by MTT assay; assay type: functional, cell-based; conditions: HT-29, 48 h
A-431 = assay: Cytotoxicity against human A431 cells after 48 hrs by MTT assay; assay type: functional, cell-based; conditions: A-431, 48 h
In short: (§1)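 MTT assay. Medium with 10% FBS and 2 mM L-glutamine was DMEM for A431 and Colo-205, RPMI for A549, and MEM for MCF-7. Cultures were preincubated 24 h at 37 °C, 5% CO2. 1 × 10⁴ cells (trypan blue count) were exposed to 200, 100, 50, 25 and 10 concentration levels for 48 h at 37 °C. MTT was added for 4 h, formazan dissolved in DMSO, and A570 read. IC50 was curve-fitted from viability versus untreated cells, three experiments.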

MCF7 = assay: Cytotoxicity against human MCF7 cells after 48 hrs by MTT assay; assay type: functional, cell-based; conditions: MCF7, 48 h; in short: as §1
A549 = assay: Cytotoxicity against human A549 cells after 48 hrs by MTT assay; assay type: functional, cell-based; conditions: A549, 48 h; in short: as §1
COLO 205 = assay: Cytotoxicity against human COLO205 cells after 48 hrs by MTT assay; assay type: functional, cell-based; conditions: COLO 205, 48 h; in short: as §1
Nucleic Acid = assay: Binding affinity to calf thymus DNA assessed as change in melting temperature at compound to DNA ratio of 1:5 after 18 hrs at pH 7; assay type: nucleic-acid assay; conditions: Bos taurus
In short: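 Thermal melting of calf thymus DNA in 10 mM sodium phosphate with 1 mM Na2EDTA, pH 7.00. Compound was added from DMSO stock at a fixed 1:5 compound:DNA molar ratio. The mix was incubated 18 h at 37 °C, then A260 was monitored while heating at 1 °C/min over 40–90 °C. ΔTm is relative to DNA alone.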

| SMILES | IC50 (HT-29) [µg/mL] | IC50 (A-431) [µg/mL] | IC50 (MCF7) [µg/mL] | IC50 (A549) [µg/mL] | IC50 (COLO 205) [µg/mL] | ΔTm (Nucleic Acid) [°C] |
| --- | --- | --- | --- | --- | --- | --- |
| COC(=O)[C@@H]1CCCN1C(=O)C1=C(C)NC(=S)NC1c1ccc(OCCCCOc2ccc(C3NC(=S)NC(C)=C3C(=O)N3CCC[C@H]3C(=O)OC)cc2OC)c(OC)c1 (some centres undefined) | > 200 | 190 (≈ 220 µM) | 169 (≈ 195 µM) | > 200 | 154 (≈ 178 µM) | – |
| COC(=O)[C@@H]1CCCN1C(=O)C1=C(C)NC(=S)NC1c1cccc(OC/C=C/COc2cccc(C3NC(=S)NC(C)=C3C(=O)N3CCC[C@H]3C(=O)OC)c2)c1 (some centres undefined) | > 200 | 96 (≈ 120 µM) | 54 (≈ 67.2 µM) | 148 (≈ 184 µM) | 127 (≈ 158 µM) | 2.5 |
| COC(=O)[C@@H]1CCCN1C(=O)C1=C(C)NC(=S)NC1c1ccc(OC/C=C/COc2ccc(C3NC(=S)NC(C)=C3C(=O)N3CCC[C@H]3C(=O)OC)cc2OC)c(OC)c1 (some centres undefined) | > 200 | 34 (≈ 39.4 µM) | 60 (≈ 69.5 µM) | 158 (≈ 183 µM) | 69 (≈ 80 µM) | 2.8 |
| COC(=O)[C@@H]1CCCN1C(=O)C1=C(C)NC(=S)NC1c1cccc(OCCCCCOc2cccc(C3NC(=S)NC(C)=C3C(=O)N3CCC[C@H]3C(=O)OC)c2)c1 (some centres undefined) | > 200 | 159 (≈ 194 µM) | 34 (≈ 41.5 µM) | 184 (≈ 225 µM) | 71 (≈ 86.7 µM) | – |
| CCOC(=O)C1=C(C)NC(=S)NC1c1cccc(OCCCCOc2cccc(C3NC(=S)NC(C)=C3C(=O)OCC)c2)c1 (centres undefined) | > 200 | > 200 | 186 (≈ 291 µM) | > 200 | > 200 | – |
| COC(=O)[C@@H]1CCCN1C(=O)C1=C(C)NC(=S)NC1c1ccc(OCCCOc2ccc(C3NC(=S)NC(C)=C3C(=O)N3CCC[C@H]3C(=O)OC)cc2OC)c(OC)c1 (some centres undefined) | > 200 | 165 (≈ 194 µM) | 140 (≈ 165 µM) | 180 (≈ 212 µM) | 92 (≈ 108 µM) | – |
| COC(=O)[C@@H]1CCCN1C(=O)C1=C(C)NC(=S)NC1c1ccc(OCCCCCOc2ccc(C3NC(=S)NC(C)=C3C(=O)N3CCC[C@H]3C(=O)OC)cc2OC)c(OC)c1 (some centres undefined) | > 200 | 125 (≈ 142 µM) | 55 (≈ 62.6 µM) | 150 (≈ 171 µM) | 142 (≈ 162 µM) | – |
| CCOC(=O)C1=C(C)NC(=S)NC1c1ccc(OC/C=C/COc2ccc(C3NC(=S)NC(C)=C3C(=O)OCC)cc2OC)c(OC)c1 (centres undefined) | > 200 | 185 (≈ 265 µM) | 35 (≈ 50.2 µM) | 165 (≈ 237 µM) | 90 (≈ 129 µM) | 3.2 |
| COC(=O)[C@@H]1CCCN1C(=O)C1=C(C)NC(=S)NC1c1cccc(OCCCOc2cccc(C3NC(=S)NC(C)=C3C(=O)N3CCC[C@H]3C(=O)OC)c2)c1 (some centres undefined) | > 200 | 190 (≈ 240 µM) | 175 (≈ 221 µM) | 175 (≈ 221 µM) | > 200 | – |
| COC(=O)[C@@H]1CCCN1C(=O)C1=C(C)NC(=S)NC1c1ccc(OC/C=C\COc2ccc(C3NC(=S)NC(C)=C3C(=O)N3CCC[C@H]3C(=O)OC)cc2OC)c(OC)c1 (some centres undefined) | > 200 | 183 (≈ 212 µM) | 175 (≈ 203 µM) | > 200 | > 200 | 4.1 |
| CCOC(=O)C1=C(C)NC(=S)NC1c1cccc(OCCCCCOc2cccc(C3NC(=S)NC(C)=C3C(=O)OCC)c2)c1 (centres undefined) | > 200 | 74 (≈ 113 µM) | 178 (≈ 273 µM) | > 200 | 190 (≈ 291 µM) | – |
| COC(=O)[C@@H]1CCCN1C(=O)C1=C(C)NC(=S)NC1c1cccc(OCCCCOc2cccc(C3NC(=S)NC(C)=C3C(=O)N3CCC[C@H]3C(=O)OC)c2)c1 (some centres undefined) | > 200 | 148 (≈ 184 µM) | 128 (≈ 159 µM) | > 200 | 154 (≈ 191 µM) | – |
